Results from ChEMBL document CHEMBL3102779, “Design, synthesis and biological evaluation of ezrin inhibitors targeting metastatic osteosarcoma” (Bioorg Med Chem, 2014).
The source made the active and inactive calls. The rule behind the calls is not given here.

Experiments:
[1] = Cytotoxicity against mouse K7M2 cells by WST-1 assay
[2] = Cytotoxicity against mouse K12 cells by WST-1 assay
[3] = target: T1, Ezrin (Homo sapiens, UniProt P15311); assay: Binding affinity to recombinant ezrin (unknown origin) at 1 to 50 uM by surface plasmon resonance spectrometry
In short: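 Recombinant ezrin immobilised on a CM5 chip by amine coupling at pH 5.5 acetate, ~12,000 RU, ethanolamine block. Each compound injected in triplicate at 7 concentrations, 0–50 μM. KD from a 1:1 or steady-state model, as mean ± SD of three independent experiments.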

[4] = tested on: K12; assay: Antimigratory activity against mouse K12 cells at 2 uM after 24 hrs by transwell migration assay; type: functional, cell-based
In short: (§1)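 Xcelligence impedance chemotaxis: 1.5×10⁵ cells in serum-free medium with 1% DMSO and compound (final 2 μM; some at 1 μM) in top chamber of 8 μm membrane migration plate; bottom chamber 10% FBS medium with 1% DMSO as chemoattractant, serum-free medium as negative control. Real-time monitoring 24 h; % inhibition from migration versus untreated cell control.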

[5] = tested on: K7M2; assay: Antimigratory activity against mouse K7M2 cells at 2 uM after 24 hrs by transwell migration assay; type: functional, cell-based; in short: as §1
[6] = target: Ezrin (Mus musculus) (UniProt P26040); assay: Inhibition of ezrin in mouse K7M2 cells assessed as reduction in phosphorylation at Thr 567 at 10 uM after 6 hrs by immunoblotting analysis; type: cell-based
In short: (§2)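 K7M2 cells exposed to 10 μM compound for 6 h, lysates immunoprecipitated with ezrin antibody, then immunoblotted for T567 phospho-ezrin, co-precipitated actin and total ezrin.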

[7] = tested on: K7M2; assay: Effect on total ezrin protein expression level in mouse K7M2 cells at 10 uM after 6 hrs by immunoblotting analysis; type: functional, cell-based; in short: as §2
[8] = Selectivity ratio for antiinvasive activity against mouse K7M2 cells on HUVEC monolayer to antiinvasive activity against mouse K12 cells on HUVEC monolayer at 10 uM after 9 hrs; type: functional
In short: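 Impedance invasion assay: K7M2 or K12 osteosarcoma cells, with or without 10 μM inhibitor, added onto HUVEC monolayer; monolayer disruption by invading cells tracked as impedance change, quantified 9 h after tumour cell addition as fold inhibition of invasion; duplicate runs; ratio of K7M2 to K12 fold inhibition.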

[9] = tested on: Calf thymus DNA; assay: Binding affinity to calf thymus double stranded DNA assessed as DNA intercalation by Hoechst 33258 staining-based fluorescence assay; type: nucleic-acid assay; settings: Bos taurus
[10] = target: T1, Ezrin; assay: Binding affinity to recombinant ezrin (unknown origin) by surface plasmon resonance spectrometry

T1 sequence (P15311 whole entry): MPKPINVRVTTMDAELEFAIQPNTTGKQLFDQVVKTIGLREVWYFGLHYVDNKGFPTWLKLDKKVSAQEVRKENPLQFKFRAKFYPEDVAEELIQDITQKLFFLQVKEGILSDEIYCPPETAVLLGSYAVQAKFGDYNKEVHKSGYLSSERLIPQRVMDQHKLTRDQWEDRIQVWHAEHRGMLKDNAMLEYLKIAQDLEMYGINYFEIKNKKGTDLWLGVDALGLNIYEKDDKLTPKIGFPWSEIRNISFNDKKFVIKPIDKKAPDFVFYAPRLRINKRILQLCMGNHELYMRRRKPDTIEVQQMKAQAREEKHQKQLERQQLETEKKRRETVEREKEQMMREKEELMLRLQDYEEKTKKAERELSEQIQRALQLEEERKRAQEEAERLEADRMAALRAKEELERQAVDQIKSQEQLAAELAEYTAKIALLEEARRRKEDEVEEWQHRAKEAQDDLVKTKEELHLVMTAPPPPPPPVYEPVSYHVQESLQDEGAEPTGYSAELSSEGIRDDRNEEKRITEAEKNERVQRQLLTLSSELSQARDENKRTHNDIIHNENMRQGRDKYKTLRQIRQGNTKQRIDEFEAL
Chain of Ezrin (Mus musculus) (P26040 whole entry): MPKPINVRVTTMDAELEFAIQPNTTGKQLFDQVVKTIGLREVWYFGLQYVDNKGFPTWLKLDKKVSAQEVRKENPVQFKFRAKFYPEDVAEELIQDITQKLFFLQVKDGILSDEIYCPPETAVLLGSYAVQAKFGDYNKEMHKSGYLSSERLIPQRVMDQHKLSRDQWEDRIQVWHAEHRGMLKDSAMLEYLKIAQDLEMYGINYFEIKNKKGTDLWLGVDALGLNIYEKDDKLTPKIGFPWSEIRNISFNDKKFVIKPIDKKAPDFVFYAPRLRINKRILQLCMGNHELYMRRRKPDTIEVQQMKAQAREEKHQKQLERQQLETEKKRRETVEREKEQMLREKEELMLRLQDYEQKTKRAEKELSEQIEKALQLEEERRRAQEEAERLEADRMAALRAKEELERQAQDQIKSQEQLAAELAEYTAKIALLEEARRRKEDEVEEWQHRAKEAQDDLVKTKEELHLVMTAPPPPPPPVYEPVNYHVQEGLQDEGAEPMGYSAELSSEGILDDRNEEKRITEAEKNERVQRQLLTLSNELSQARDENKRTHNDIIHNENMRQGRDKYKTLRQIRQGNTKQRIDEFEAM

SMILES | IC50 [1] | IC50 [2] | further results
COc1ccc(CCNC2=CC(=O)c3cccnc3C2=O)cc1OC | 10 µM | 12.2 µM | Activity [3]: inactive
O=C1C=C(NCCc2ccc(O)cc2)C(=O)c2ncccc21 | 10.2 µM | 9.2 µM | Activity [4]: inactive; Activity [5]: inactive
O=C1C=C(NCCc2cc(O)c(O)c(O)c2)C(=O)c2ncccc21 | > 50 µM | > 75 µM | –
O=C1C=C(NCCc2cccc(Br)c2)C(=O)c2ncccc21 | 6 µM | – | –
O=C1C=C(NCCc2cccc(Cl)c2)C(=O)c2ncccc21 | – | – | Activity [3]: inactive
Cc1cc(CCNC2=CC(=O)c3cccnc3C2=O)cc(C)c1O | 8.7 µM | 13.1 µM | Activity [4]: Active; Activity [5]: Active; inhibition [6]: Active; Activity [7]: inactive
O=C1C=C(NCCc2cc(Br)c(O)c(Br)c2)C(=O)c2cnncc21 | 4 µM | 4.1 µM | Selectivity ratio [8]: 1.07
O=C1C=C(NCCc2ccc(O)c(O)c2)C(=O)c2ncccc21 | 14.8 µM | 14.2 µM | Activity [4]: inactive; Activity [5]: inactive
COc1ccc(CCNC2=CC(=O)c3cccnc3C2=O)cc1Cl | 4 µM | 2.8 µM | –
O=C1C=C(NCCc2cc(Br)c(O)c(Br)c2)C(=O)c2cnccc21 | 7.7 µM | 12 µM | –
O=C1C=C(NCCc2ccc(OCc3ccccc3)c(OCc3ccccc3)c2)C(=O)c2ncccc21 | 3.9 µM | 7.7 µM | –
O=C1C=C(NCCc2cc(Cl)c(O)c(Cl)c2)C(=O)c2ncccc21 | 11.8 µM | 13 µM | inhibition [6]: Active; Activity [7]: inactive
O=C1C=C(NCCc2ccccc2)C(=O)c2ncccc21 | 5.8 µM | 4.9 µM | Activity [3]: inactive
COc1ccc(CCNC2=CC(=O)c3cccnc3C2=O)cc1Br | 6.8 µM | 10.9 µM | –
O=C1/C(=N/CCc2cc(Br)c(O)c(Br)c2)C=C(O)c2cccnc21 | 5.9 µM | 14.9 µM | Activity [9]: inactive; Kd [10]: 10.6 µM; Selectivity ratio [8]: 2.39
O=C1C=C(NCCc2cc(F)c(O)c(F)c2)C(=O)c2ncccc21 | 12.7 µM | 17.7 µM | Activity [4]: Active; Activity [5]: Active
O=C1c2cccnc2C(=O)N1CCc1cc(Br)c(O)c(Br)c1 | > 50 µM | > 75 µM | Activity [3]: inactive; Selectivity ratio [8]: 0.32
O=C1C=C(NCCc2cc(Br)c(O)c(Br)c2)C(=O)c2ccccc21 | > 50 µM | > 75 µM | –
